Data: ChEMBL document CHEMBL2016521, “Preparation, gram-negative antibacterial activity, and hydrolytic stability of novel siderophore-conjugated monocarbam diols” (ACS Med Chem Lett, 2011)

What was measured:
[1] = tested on: Serratia marcescens; test: Antimicrobial activity against Serratia marcescens; assay type: functional
[2] = tested on: Pseudomonas aeruginosa; test: Antibacterial activity against Pseudomonas aeruginosa isolate 1091-05; assay type: functional
[3] = tested on: Klebsiella pneumoniae; test: Antibacterial activity against Klebsiella pneumoniae 1000-02; assay type: functional
[4] = tested on: Acinetobacter baumannii; test: Antibacterial activity against Acinetobacter baumannii AB-3167; assay type: functional
[5] = tested on: Pseudomonas aeruginosa; test: Antibacterial activity against Pseudomonas aeruginosa; assay type: functional
[6] = tested on: Pseudomonas aeruginosa; test: Antibacterial activity against imipenem-sensitive Pseudomonas aeruginosa isolate 1091-05 infected in ip dosed SF-1 mouse assessed as survival of animal administered 0.5 and 4 hrs post infected measured on day 4; assay type: functional; details: isolate 1091-05, ip, read-out: PD50
[7] = tested on: Pseudomonas aeruginosa; test: Antibacterial activity against imipenem-sensitive Pseudomonas aeruginosa isolate 1091-05 infected in sc dosed neutropenic-C3H/HeN mouse assessed as mouse survival administered 4 hrs post infection followed by BID dosing for two days measured on day 10; assay type: functional; details: isolate 1091-05, sc, read-out: PD50
[8] = Chemical stability of the compound in phosphate buffer at pH 6 at 1 uM after 24 hrs by HPLC analysis; assay type: physicochemical; details: pH 6, 24 h
Method in brief: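 Hydrolytic stability of the β-lactam ring was measured in aqueous buffer at pH 6.0 and 37 °C.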

[9] = Chemical stability of the compound in phosphate buffer at pH 8 assessed as drug degradation at 1 uM after 100 hrs by HPLC analysis; assay type: physicochemical; details: read-out: Drug degradation
Method in brief: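 Hydrolytic β-lactam ring-opening was followed in aqueous buffer at pH 8.0 and 37 °C over a 100 h incubation. The read-out was percent degradation.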

[10] = tested on: Citrobacter freundii; test: Antimicrobial activity against Citrobacter freundii; assay type: functional
[11] = tested on: Klebsiella aerogenes; test: Antimicrobial activity against Enterobacter aerogenes; assay type: functional
[12] = tested on: Escherichia coli; test: Antimicrobial activity against extended spectrum beta-lactamase-producing Escherichia coli; assay type: functional
[13] = tested on: Klebsiella pneumoniae; test: Antimicrobial activity against carbapenemase-producing Klebsiella pneumoniae; assay type: functional
[14] = tested on: Stenotrophomonas maltophilia; test: Antimicrobial activity against Stenotrophomonas maltophilia; assay type: functional
[15] = tested on: Acinetobacter sp.; test: Antimicrobial activity against Acinetobacter sp.; assay type: functional
[16] = Fraction unbound in mouse plasma at 1 uM by LC-MS/MS analysis; assay type: ADME, cell-free
[17] = tested on: Pseudomonas aeruginosa; test: Antibacterial activity against low inoculum imipenem-sensitive Pseudomonas aeruginosa isolate 1091-05 infected in sc dosed neutropenic-C3H/HeN mouse assessed as mouse survival administered 4 hrs post infection followed by BID dosing for two days measured on day 10; assay type: functional; details: isolate 1091-05, sc, read-out: PD50
[18] = tested on: Pseudomonas aeruginosa; test: Antibacterial activity against Pseudomonas aeruginosa cystic fibrosis isolate; assay type: functional
[19] = tested on: Escherichia coli; test: Antimicrobial activity against CTX-M-positive extended spectrum beta-lactamase-producing Escherichia coli; assay type: functional
[20] = tested on: Escherichia coli; test: Antimicrobial activity against Escherichia coli clinical isolate; assay type: functional
[21] = tested on: Klebsiella pneumoniae; test: Antimicrobial activity against extended spectrum beta-lactamase-producing Klebsiella pneumoniae; assay type: functional
[22] = tested on: Klebsiella pneumoniae; test: Antimicrobial activity against Klebsiella pneumoniae clinical isolate; assay type: functional
[23] = tested on: Pseudomonas aeruginosa; test: Antibacterial activity against metallo-beta-lactamase producing Pseudomonas aeruginosa; assay type: functional
[24] = tested on: Pseudomonas aeruginosa; test: Antibacterial activity against Pseudomonas aeruginosa clinical isolate; assay type: functional

In the case of `CC(C)(O/N=C(\C(=O)N[C@H]1CN(C(=O)[N-]S(=O)(=O)n2nc(-c3cc(=O)c(O)c[nH]3)n(C[C@@H](O)CO)c2=O)C1=O)c1csc(N)n1)C(=O)[O-].[Na+].[Na+]`, the MIC50 [1] is reported as 0.125 µg/mL, the MIC90 [1] is reported as 0.5 µg/mL and the MIC [2] is reported as 0.125 µg/mL. It also gave an MIC [3] of 0.5 µg/mL, an MIC [4] of 0.5 µg/mL and an MIC90 [5] of 0.5 µg/mL. The ED50 [6] was less than 1 mg/kg, the ED50 [7] was 20.6 mg/kg and the Stability [8] was “Stable”. For the same molecule, the degraded at 100 h, 1 µM [9] was 50%, the MIC50 [10] was 0.5 µg/mL and the MIC90 [10] was 2 µg/mL. The MIC50 [11] was 0.125 µg/mL, the MIC90 [11] was 0.25 µg/mL and the MIC50 [12] was 0.25 µg/mL. The MIC90 [12] was 2 µg/mL, the MIC50 [13] was 0.5 µg/mL and the MIC90 [13] was 8 µg/mL. It also gave an MIC50 [14] of 1 µg/mL, an MIC90 [14] of 2 µg/mL and an MIC50 [15] of 16 µg/mL. The MIC90 [15] was greater than 64 µg/mL, the fraction unbound at 1 µM [16] was 0.46 and the ED50 [17] was 6.9 mg/kg. The MIC50 [18] was 0.125 µg/mL, the MIC90 [18] was 0.5 µg/mL and the MIC50 [19] was 0.25 µg/mL. The MIC90 [19] was 2 µg/mL, the MIC50 [20] was 0.25 µg/mL and the MIC90 [20] was 2 µg/mL. For the same molecule, the MIC50 [21] was 0.5 µg/mL, the MIC90 [21] was 8 µg/mL and the MIC50 [22] was 0.5 µg/mL. The MIC90 [22] was 8 µg/mL, the MIC50 [23] was 0.125 µg/mL and the MIC90 [23] was 0.5 µg/mL. It also gave an MIC50 [24] of 0.125 µg/mL and an MIC90 [24] of 0.5 µg/mL.
